Data on 14 substances can be found in article PMC4957400 (MedChemComm, 2016).

Entries after “also recorded” stand apart in the source; their conditions may differ. Numbered stars: 1 amine (or outer) side, 2 acyl side, 3 side chain; on linkers, the order of the positions; unused ones are H or OH. Suc = O=C(CCC(=O)[*:2])[*:1]

Data set [1] relates to HIV-1 capsid protein p24 production. It is filed as cell-based. The settings on record: p24 ELISA; for inhibition of p24 expression: 40 μM; for suppression of HIV replication / inhibition of p24 / inhibition of the production of p24: initial screen; for suppression of HIV replication / inhibition of p24: 100 μM; for inhibition of the production of p24: 10 μM. In general terms: In an ELISA, binding on a coated surface is turned into a signal by an enzyme label.

A further data set deals with HIV-1 RRE IIB RNA. Description: Dissociation constants by electrophoretic mobility shift assay. As to conditions: EMSA, average of at least three experiments. It is filed as binding.
Data set [2] concerns U87 CXCR4 human glioblastoma cell line stably transfected with CD4 and CXCR4. Description: MTT toxicity assay. It is filed as cell-based. The settings on record: for toxicity (MTT assay): U87 CXCR4 cells, concentrations up to 100 μM; for cell viability (MTT assay in parallel with second p24 screening): at 40 μM. Put shortly: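 MTT viability read in U87 human glioblastoma cells stably transfected with CD4 and CXCR4, with cells receiving no compound as the control. It was run as a toxicity screen of test peptides and again in parallel with the second p24 ELISA screen of HIV replication.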
Background: Tetrazolium assays rely on reduction of a dye to a coloured formazan, in cell work by metabolically active cells.

A further data set has as its target wild-type RRE IIB RNA. The settings on record: EMSA; cited from earlier work. In general terms: Mobility shift assays separate free from complexed probe on a gel.

In general, Kd refers to the equilibrium constant for the complex coming apart. For the substance (KACRKK)2*KLKBBAY [Peptide A6], in data set [1], the “inhibition of p24 expression” value is listed as “approximately 90%” and the “suppression of HIV replication / inhibition of p24” value is listed as “greatly suppressed HIV replication; also recorded: complete or virtually complete inhibition of p24”. On HIV-1 RRE IIB RNA, the dissociation constant Kd stood at 60 ± 10 nM. Besides, in data set [2], the “toxicity (MTT assay)” value was “slight toxicity; also recorded: nearly non-toxic” and the “cell viability (MTT assay in parallel with second p24 screening)” value is reported as “confirmed cell viability”.

For (KKACRK)2*KLKBBAY [Peptide A7], in data set [1], the “inhibition of p24 expression” value was “approximately 90%”, the “inhibition of the production of p24” value amounted to 60% and the “suppression of HIV replication / inhibition of p24” value is “greatly suppressed HIV replication; also recorded: complete or virtually complete inhibition of p24”. For the same substance, the Kd on HIV-1 RRE IIB RNA was 70 ± 30 nM. In addition, in data set [2], the “toxicity (MTT assay)” value was “cytotoxicity in a dose-dependent manner; also recorded: moderate toxicity” and the “cell viability (MTT assay in parallel with second p24 screening)” value was “confirmed cell viability”.

Consider (KKBBAK)2*LLKY [Peptide A8], for which the Kd on HIV-1 RRE IIB RNA turned out to be 660 ± 90 nM.

With (KKK)2*KACRLKY [Peptide A3], the “suppression of HIV replication / inhibition of p24” value in data set [1] was “greatly suppressed HIV replication”. Further, the Kd at HIV-1 RRE IIB RNA came out at 140 ± 50 nM.

Regarding (KKK)2*KLKACRY [Peptide A4], the “suppression of HIV replication / inhibition of p24” value in data set [1] is “greatly suppressed HIV replication; also recorded: complete or virtually complete inhibition of p24”. Further, the Kd at HIV-1 RRE IIB RNA was 20 ± 4 nM. Besides, the “toxicity (MTT assay)” value in data set [2] is given as “slight toxicity”.

Regarding (KKK)2*LKBBAKBBAY [Peptide A1], in data set [1], the “suppression of HIV replication / inhibition of p24” value is listed as “greatly suppressed HIV replication; also recorded: complete or virtually complete inhibition of p24”. The Kd on HIV-1 RRE IIB RNA was 280 ± 80 nM.

As for (KKK)2*LKBBALY [Peptide A2], the Kd at HIV-1 RRE IIB RNA stood at 130 ± 30 nM.

On to (KKKBBA)2*KLKBBAY [Peptide A9], for which the Kd on HIV-1 RRE IIB RNA turned out to be 120 ± 40 nM.

Consider (KKL)2*KKBBAKBBAY [Peptide A14], for which, at HIV-1 RRE IIB RNA, the Kd was 170 ± 50 nM.

On to (KKL)2*LKKBBAY [Peptide A12], for which, at HIV-1 RRE IIB RNA, the Kd came to 330 ± 100 nM.

Turning to (KLK)2*KKKBBAY [Peptide A11], the “inhibition of the production of p24” value in data set [1] stood at 40%. The Kd at HIV-1 RRE IIB RNA came to 1430 ± 870 nM.

As for (KLK)2*LKKBBAY [Peptide A10], on HIV-1 RRE IIB RNA, the Kd was found to be 300 ± 40 nM.

Consider (LLK)2*KKBBAKY [Peptide A13], for which, on HIV-1 RRE IIB RNA, the Kd was determined as 210 ± 30 nM.

Suc-TRQARRNRRRRWRERQRAAAAR-NH2 [Rev17]: the Kd at wild-type RRE IIB RNA was 100 nM.
